Source: PubChem (several laboratories)
This is a sample that favours compounds with a hit; in the whole collection about 3% have one here.
Hep lipid drop – hepatic lipid droplet formation modulation | inhibition, % at 6.5 µM | AID 1656 | 240,000 tested, 0.4% active | AML12 mouse hepatocytes, oleate lipid droplets, BODIPY imaging;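 active = lipid droplet intensity inhibited by at least 50%, with more than 500 cells counted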
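Assay system: AML12 mouse liver cells | Compound dosing: One dose, 6.5 µM compound | Read-out basis: Droplet intensity reduction, % inhibition | Measured by: Fluorescence imaging, 20x objective, two fields per well | Schedule: Overnight treatment with compound plus oleate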
GASC-1 inh – human JMJD2C demethylase inhibition. Q9H3R0. GST-JMJD2C(1-420) H3K9me3 demethylation, DELFIA europium. inhibition, % at 2.35 µM. 330,000 tested, 0.069% active;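 active = more than half of a compound's replicate wells show inhibition beyond 50%, single wells judged on their own value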;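 note: signal counts dimethyl H3K9 product captured on neutravidin plate; 0% = median of DMSO wells and 100% = 0.3 times that DMSO median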
NR3A LBD binder – modulates the human NR3A ligand-binding domain; NR3A LBD differential scanning fluorimetry, Tm shift; 0% = protein alone, 100% = glycine-bound protein; Tm shift relative to glycine control, % at 25 µM; 340,000 tested, 2.5% active;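 active = melting temperature shift of at least 10% of the positive control shift, at one fixed dose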
GC-B act – GC-B (human) receptor activation | activation, % at 10 µM | P20594 | 370,000 tested, 0.11% active | HEK293-GC-B cells, CNP EC30, cGMP TR-FRET; 0% at EC30 CNP, 100% saturating CNP;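 active = activation at 10 µM reaching about 35% in either raw or pattern-adjusted values, limit read from the data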
Target sequence (P20594 whole entry, looked up): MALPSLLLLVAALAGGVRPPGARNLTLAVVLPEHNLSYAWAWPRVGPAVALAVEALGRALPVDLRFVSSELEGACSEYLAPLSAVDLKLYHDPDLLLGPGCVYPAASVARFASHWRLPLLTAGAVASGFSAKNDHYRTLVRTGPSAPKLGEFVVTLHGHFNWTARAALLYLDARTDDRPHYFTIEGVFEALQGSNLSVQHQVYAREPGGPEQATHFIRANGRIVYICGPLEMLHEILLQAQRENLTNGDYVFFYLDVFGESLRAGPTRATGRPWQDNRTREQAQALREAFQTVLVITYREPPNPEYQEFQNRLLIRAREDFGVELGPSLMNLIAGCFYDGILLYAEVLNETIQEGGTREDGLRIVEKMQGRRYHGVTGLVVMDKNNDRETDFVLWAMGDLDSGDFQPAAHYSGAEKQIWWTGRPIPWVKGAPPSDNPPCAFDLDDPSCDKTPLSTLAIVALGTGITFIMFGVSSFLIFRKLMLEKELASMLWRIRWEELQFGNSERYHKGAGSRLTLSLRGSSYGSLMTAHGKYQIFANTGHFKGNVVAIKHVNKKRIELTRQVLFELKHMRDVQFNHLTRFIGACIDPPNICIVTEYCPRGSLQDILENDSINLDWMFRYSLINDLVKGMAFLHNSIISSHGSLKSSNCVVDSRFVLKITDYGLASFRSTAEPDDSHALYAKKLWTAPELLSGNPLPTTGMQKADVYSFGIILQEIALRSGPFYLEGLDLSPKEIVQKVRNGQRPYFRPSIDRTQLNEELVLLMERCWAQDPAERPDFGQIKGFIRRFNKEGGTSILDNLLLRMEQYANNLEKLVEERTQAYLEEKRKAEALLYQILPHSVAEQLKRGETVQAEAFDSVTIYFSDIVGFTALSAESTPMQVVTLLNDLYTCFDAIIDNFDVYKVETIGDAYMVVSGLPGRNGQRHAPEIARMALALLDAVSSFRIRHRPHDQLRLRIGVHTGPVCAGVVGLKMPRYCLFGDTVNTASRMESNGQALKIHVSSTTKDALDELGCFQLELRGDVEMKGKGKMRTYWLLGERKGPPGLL
NPR1 activator – GC-A (human) enzyme activation; 370,000 tested, 0.14% active; activation, % at 10 µM; HEK293 GC-A cells, cGMP TR-FRET, EC30 ANP; 0% at EC30 ANP, 100% saturating ANP; AID 1671463; in the data active = activation above about 40%
aDG glyco act – increases alpha dystroglycan glycosylation; 360,000 tested, 0.22% active; activation, % at 10 µM; Pro5-aDG cells, alpha-DG glycosylation AlphaScreen (IIH6); 0% Pro5, 100% B10-LARGE cell signal;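 active = activation of at least 8% versus controls, or a plate z-score of at least 8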;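 note: Pro5 are CHO cells carrying HIG-tagged alpha-DG that lacks glycosylation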
aDG conf – confirmation of alpha dystroglycan glycosylation activators; 600 tested, 17% active; Pro5-aDG cells, alpha-DG glycosylation, IIH6 AlphaLISA; scaled to LARGE-overexpressing B10 cells as 100%; AID 651671; shares compounds with aDG glyco act; activation, % at 10 µM (by protocol);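 active = activation of at least 7% in one or more replicates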;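 note: cells exposed to compound for two days before detection; 0% = DMSO-treated Pro5 cells and 100% = DMSO-treated B10-LARGE cells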
* = called active by the depositor; · = no result given.

SMILES	Hep lipid drop	GASC-1 inh	NR3A LBD binder	GC-B act	NPR1 activator	aDG glyco act	aDG conf
COC(=O)C1CCN(C(=O)COC(=O)c2cc(-c3ccccc3)nc3ccc(OC)cc23)CC1	·	-10	-4	·	·	6.7*	-1
OC[C@@H]1CN(Cc2ccc(-c3ccccc3)cc2)C[C@H](n2cnc3c(NC4CCC4)ncnc32)O1	·	·	·	4	-5	7.6*	2
CN(CC(=O)Nc1ccc(F)cc1)C(=O)COC(=O)c1cc(S(=O)(=O)N(C)C)ccc1N1CCCC1	·	-10	1	0	1	0	·
Cc1ccc(C)c(N2CCN(C(=O)CCCN3C(=S)NC(C)(C)CC3C)CC2)c1 (stereo unspecified)	-37	-5	-5	8	-1	7.9*	4
CCc1ccc(OCCCCN(C)Cc2ccccc2)cc1	-7	2	3	-1	-2	1.8*	1
CC(C)NC(=O)Nc1ccc2c(c1)C(=O)N([C@H](C)CO)C[C@H](C)[C@@H](CN(C)C(=O)Nc1ccc(C(F)(F)F)cc1)O2	·	2	-3	0	2	0	·
Cc1cc(-c2csc(NC(=O)c3ccc(S(=O)(=O)N(C)C)cc3)n2)c(C)n1-c1ccccc1	-21	-14	-2	-2	-3	9.4*	-1
Cc1ccc(C(=O)c2ccccc2C(=O)OCC(=O)Nc2ccc(SC(F)F)cc2)cc1	-38	5	-486	-1	3	1	·
Fc1ccc(-c2n[nH]c(=S)n2N=Cc2ccc(-c3ccccc3)cc2)cc1	·	·	·	-8	-4	·	·
CC(C)OC(=O)CSc1nnc(-c2ccc(Cl)cc2Cl)o1	19	2	1	-1	28	0	·
CC(=O)c1cccc(NC(=O)Nc2ccccc2)c1	4	7	-11	-3	1	0	·
FC(F)(F)c1cccc(Cc2noc(CN3CCC(c4ccncc4)CC3)n2)c1	-49	2	-2	-2	4	6.1*	2
Cc1cccc(C)c1NC(=O)C(c1ccccc1)N1CCN(C)CC1 (stereo unspecified)	·	·	·	5	1	0	·
COC(=O)c1cccc(NC(=O)c2cccc([N+](=O)[O-])c2)c1	-17	2	1	4	-1	0	·
CCNC(=O)N(CC)C[C@H]1N[C@@](C)(C(=O)OC)[C@H]2C(=O)N(Cc3ccccc3)C(=O)[C@@H]12	·	24	0	1	1	7.1*	-1
CC(C)(C)c1ccc(C#C[C@@H]2C=C[C@H](O)[C@@H](COC(=O)Nc3ccccc3)O2)cc1	·	·	·	3	-3	·	·
O=C(Nc1cccc(-c2nc3ccccc3o2)c1)c1cccnc1	17	-3	-2	0	5	1	·
Cc1ccc(N=C2N=C(N)c3ccccc32)c(C)c1	-1	-5	-3	-1	1	0	·
COc1cc(NC(=O)c2ccco2)c(OC)cc1NC(=O)CCC(=O)Nc1cc(C)ccc1C	·	·	-1	-2	-2	0	·
C=CCN1C(=O)C(=Cc2ccc3c(c2)CCC3)SC1=S	·	·	·	0	-5	0	·
Cc1cccc(NC(=O)c2sc(C)nc2C)c1	-2	24	-2	4	1	0	·
c1ccc2c(-c3cc(C4CCNCC4)[nH]n3)cccc2c1	·	0	-6	1	-2	14*	6.4*
O=C(c1cc(C2CC2)nc2ccccc12)N1N=C(C(F)F)CC1(O)C(F)F (stereo unspecified)	-21	5	-1	5	1	0	·
O=C(c1cc(Br)c(Br)s1)N1CCc2ccccc2C1	·	-1	-1	-4	-8	0	·
Cc1cccc(C)c1NC(=O)C(c1ccncc1)N1CCN(C)CC1 (stereo unspecified)	·	·	·	1	3	9.8*	0
SMILES	Hep lipid drop	GASC-1 inh	NR3A LBD binder	GC-B act	NPR1 activator	aDG glyco act	aDG conf
Cc1cc(Br)ccc1OCCCCNC(C)(C)C	·	-5	-1	-9	-1	4.3*	7.2*
CCN(CC)S(=O)(=O)c1ccc(NC(=S)Nc2ccccc2)cc1	·	-2	1	3	4	0	·
CC(C)OCCCN(C)C1CCN(S(=O)(=O)c2ccc(-c3cc(C(F)(F)F)no3)s2)CC1	-10	-5	-1	-1	-10	3.8*	1
CCOC(=O)c1sc2nc(CSc3ccccc3)nc(NCCN(C)C)c2c1C	6	2	-2	-9	-4	8.4*	2
COC(=O)C1=NN(C(C)(C)CC(C)=O)C2C(=O)N(C3CCCCC3)C(=O)C12 (stereo unspecified)	21	2	-1	0	-1	3.1*	-1
CCCn1c(=N)n(CC(=O)c2ccc(Cl)cc2)c2ccccc21	-11	-5	-1	-6	-5	3.8*	6.0*
O=C(COC(=O)CN1C(=O)C2CCCCC2C1=O)Nc1c(Cl)cccc1Cl (stereo unspecified)	·	12	1	11	0	4.4*	1
CC(=O)c1ccc(N2CCN(C(=O)Nc3ccc(C(C)C)cc3)CC2)cc1	-24	9	-1	-1	5	7.4*	6.8*
NS(=O)(=O)c1ccc(N2N=C(c3ccccc3)CC2c2ccc(F)cc2)cc1 (stereo unspecified)	-22	6	4	-6	3	2	·
COc1ccc(C=NNC(=O)c2ccccc2OCc2ccc(F)cc2)c(OC)c1	·	17	-10	-1	-4	0	·
COC(=O)C1=C(C)N(Cc2ccc(C(F)(F)F)cc2)C(=NCc2cccc(C(F)(F)F)c2)NC1c1ccccc1C(F)(F)F (stereo unspecified)	·	·	·	3	2	·	·
C=C(C)/C=C1/CN(Cc2ccc3c(c2)OCO3)C(=N)N1C(=O)OCc1ccccc1	·	·	·	7	3	·	·
O=C(CN1CCCc2ccccc21)NCc1ccccc1F	·	·	·	4	-1	·	·
COc1ccc(OC)c(NC(=O)N[C@@H](Cc2ccccc2)C(=O)O)c1	·	3	1	1	-2	5.9*	0
COc1ccc(C2C(C(=O)Nc3ccc(Cl)c(Cl)c3)CCC(=O)N2c2ccc(OC)cc2)cc1 (stereo unspecified)	·	·	·	-1	-1	·	·
COc1cc2ccccc2cc1C(=O)Nc1nccs1	0	-7	3	-7	2	4.0*	-1
CCOc1ccc(C(=O)NC(C(=O)NCC(c2cccs2)N(C)C)C(C)C)cc1 (stereo unspecified)	·	-4	0	1	2	0	·
